Assay results: article PMC6424611 (Journal of molecular biology, 2019)
Where no end group is shown, it is not given here. [ ]: non-standard residue; d: D form. The star is where a group is joined. Biotin = O=C1N[C@H]2[C@H](CS[C@H]2CCCCC(=O)*)N1; TTDS = NCCCOCCOCCOCCCNC(=O)CCC(=O)*; pS = N[C@@H](COP(=O)(O)O)C(=O)O

Experiments:
SNX27 PDZ = SNX27 PDZ (Homo sapiens, UniProt Q96L92); assay: holdup assay; assay type: binding; conditions: ~4 μM PDZ; for binding intensity (BI): fraction of PDZ depleted, biotinylated RSK1_725–735, triplicates
DLG3 PDZ = assay: holdup assay, updated analysis; assay type: binding, human; conditions: weak partner; automated computational protocol
Summary of the method: (§1)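 The same triplicate holdup datasets (biotinylated RSK1 725–735, unphosphorylated and phosphorylated, vs ~4 μM PDZome lysates) were re-analysed with an updated automated computational protocol. This gave alternative BI values, reported as supplemental values alongside the conventional analysis.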

SNTG2 PDZ = molecular target: T1, SNTG2 PDZ (Homo sapiens, UniProt Q9NY99); assay: holdup assay; assay type: binding; conditions: ~4 μM PDZ; for binding intensity (BI): fraction of PDZ depleted, biotinylated RSK1_725–735, triplicates
T1 sequence (Q9NY99 73-156 limits assumed): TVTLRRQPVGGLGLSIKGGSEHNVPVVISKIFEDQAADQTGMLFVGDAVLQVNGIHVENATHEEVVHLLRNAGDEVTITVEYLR
Summary of the method: (§2)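 Automated holdup against N-terminally biotinylated (TTDS linker) RSK1 725–735 peptides, unphosphorylated and phosphorylated, in triplicate. PDZome v2 clones were codon-optimized and expressed in E. coli, with soluble lysate adjusted to ~4 μM. BI is the PDZ fraction depleted from the fluid phase.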

ARHGEF11 PDZ = assay: holdup assay; assay type: binding, human; conditions: ~4 μM PDZ; for binding intensity (BI): fraction of PDZ depleted, biotinylated RSK1_725–735, triplicates
Summary of the method: as §2

GRASP PDZ = assay: holdup assay; assay type: binding, human; conditions: ~4 μM PDZ; for binding intensity (BI): fraction of PDZ depleted, biotinylated RSK1_725–735, triplicates; for Kd: read-out: KD, estimated, from BI, estimated 17 μM peptide
Summary of the method: as §2

PDZD7-3 PDZ = molecular target: T2, PDZD7-3 PDZ (Homo sapiens, UniProt Q9H5P4); assay: holdup assay; assay type: binding; conditions: ~4 μM PDZ; for binding intensity (BI): fraction of PDZ depleted, biotinylated RSK1_725–735, triplicates; for Kd: read-out: KD, estimated, from BI, estimated 17 μM peptide
T2 sequence (Q9H5P4 862-934 limits assumed): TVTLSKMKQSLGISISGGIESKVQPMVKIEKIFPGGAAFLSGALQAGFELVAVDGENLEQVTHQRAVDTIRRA
Summary of the method: as §2

PARD3B-1 PDZ = molecular target: T3, PARD3B-1 PDZ (Homo sapiens, UniProt Q8TEW8); assay: holdup assay; assay type: binding; conditions: fraction of PDZ depleted; ~4 μM PDZ; biotinylated RSK1_725–735; triplicates
T3 sequence (Q8TEW8 201-289 limits assumed): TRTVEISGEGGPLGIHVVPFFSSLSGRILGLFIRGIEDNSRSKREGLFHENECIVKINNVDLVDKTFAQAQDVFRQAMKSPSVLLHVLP
Summary of the method: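 Automated holdup in triplicate measured biotinylated (N-terminal TTDS linker) RSK1 725–735 peptides, unphosphorylated or phosphorylated, against E. coli-expressed PDZome v2 domains. Soluble lysate was adjusted to ~4 μM, giving 255 domains for the unphosphorylated and 252 for the phosphorylated peptide. Binding intensity (BI) is the fraction of PDZ depleted from the fluid phase. BI 0.2 was the high-confidence threshold.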

SHROOM2 PDZ = assay: holdup assay; assay type: binding, human; conditions: ~4 μM PDZ; for binding intensity (BI): fraction of PDZ depleted, biotinylated RSK1_725–735, triplicates; for Kd: read-out: KD, estimated, from BI, estimated 17 μM peptide
Summary of the method: as §2

GORASP2 PDZ = assay: holdup assay; assay type: binding, human; conditions: ~4 μM PDZ; for binding intensity (BI): fraction of PDZ depleted, biotinylated RSK1_725–735, triplicates; for Kd: read-out: KD, estimated, from BI, estimated 17 μM peptide
Summary of the method: as §2

PDZRN3–2 PDZ = assay: holdup assay, updated analysis; assay type: binding, human; conditions: weak partner; automated computational protocol
Summary of the method: as §1

LAP2 PDZ = assay: holdup assay; assay type: binding, human; conditions: ~4 μM PDZ; for binding intensity (BI): fraction of PDZ depleted, biotinylated RSK1_725–735, triplicates
Summary of the method: as §2

ARHGEF12 PDZ = molecular target: T4, ARHGEF12 PDZ (Homo sapiens, UniProt Q9NZN5); assay: holdup assay; assay type: binding; conditions: ~4 μM PDZ; for binding intensity (BI): fraction of PDZ depleted, biotinylated RSK1_725–735, triplicates; for Kd: read-out: KD, estimated, from BI, estimated 17 μM peptide
T4 sequence (Q9NZN5 72-151 limits assumed): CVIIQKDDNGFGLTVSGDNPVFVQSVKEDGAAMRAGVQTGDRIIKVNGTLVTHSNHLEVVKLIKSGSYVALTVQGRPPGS
Summary of the method: as §2

LIN7A PDZ = assay: holdup assay, updated analysis; assay type: binding, human; conditions: weak partner; automated computational protocol
Summary of the method: as §1

NHERF2-2 PDZ = assay: holdup assay; assay type: binding, human; conditions: ~4 μM PDZ; for binding intensity (BI): fraction of PDZ depleted, biotinylated RSK1_725–735, triplicates; for Kd: read-out: KD, estimated, from BI, estimated 17 μM peptide
Summary of the method: as §2

RHPN1 PDZ = assay: holdup assay, updated analysis; assay type: binding, human; conditions: weak partner; automated computational protocol
Summary of the method: as §1

MPDZ-10 PDZ = assay: holdup assay, updated analysis; assay type: binding, human; conditions: weak partner; automated computational protocol
Summary of the method: as §1

SYNJ2BP PDZ = molecular target: T5, SYNJ2BP PDZ (Homo sapiens, UniProt P57105); assay: competitive fluorescence polarization; assay type: binding; conditions: summary of high-throughput SPR and competitive FP
T5 sequence (P57105 13-100 limits assumed): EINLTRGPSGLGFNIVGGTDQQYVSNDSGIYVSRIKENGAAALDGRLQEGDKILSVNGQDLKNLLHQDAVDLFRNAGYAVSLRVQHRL

[1] = read-out: KD, estimated, from BI, estimated 17 μM peptide

Row | binding intensity (BI) (SNX27 PDZ) | binding intensity (BI) (SNTG2 PDZ) | binding intensity (BI) (ARHGEF11 PDZ) | binding intensity (BI) (GRASP PDZ) | Kd (GRASP PDZ) [µM] | binding intensity (BI) (PDZD7-3 PDZ) | Kd (PDZD7-3 PDZ) [µM] | binding intensity (BI) (PARD3B-1 PDZ) | binding intensity (BI) (SHROOM2 PDZ) | Kd (SHROOM2 PDZ) [µM] | binding intensity (BI) (GORASP2 PDZ) | Kd (GORASP2 PDZ) [µM] | binding intensity (BI) (LAP2 PDZ) | binding intensity (BI) (ARHGEF12 PDZ) | Kd (ARHGEF12 PDZ) [µM] | binding intensity (BI) (NHERF2-2 PDZ) | Kd (NHERF2-2 PDZ) [µM] | Substance | other results
1 | 0.47 ± 0.02 | 0.52 ± 0.05 | 0.01 ± 0.02 | 0.04 ± 0.01 | > 100 | 0.15 ± 0.03 | 92.9 | 0.31 ± 0.02 | 0.21 ± 0.01 | 60.8 | 0.19 ± 0.01 | 69.2 | 0.28 ± 0.01 | 0.05 ± 0.05 | > 100 | 0.07 ± 0.05 | > 100 | phosphorylated RSK1 peptide: RSK1 C-terminal PBM peptide phosphorylated at position −3; same constructs as the unphosphorylated ({Biotin-TTDS}-RRVRKLP[pS]TTL) | interaction partner by updated analysis (DLG3 PDZ): new partners; Kd (ARHGEF11 PDZ; [1]): > 100 µM; interaction partner by updated analysis (PDZRN3–2 PDZ): new partners; interaction partner by updated analysis (LIN7A PDZ): new partners
2 | 0.08 ± 0.07 | 0.41 ± 0.02 | 0.28 ± 0.06 | 0.29 ± 0.01 | 38.8 | 0.60 ±0.03 | 9.7 | 0.52 ± 0.05 | 0.00 ± 0.01 | > 100 | 0.41 ± 0.02 | 22.1 | −0.02 ± 0.05 | 0.77 ± 0.02 | 4.2 | 0.20 ± 0.04 | 64.8 | unphosphorylated RSK1 peptide: C-terminal RSK1 PBM peptide; RSK1_725–735 (holdup, SPR), RSK1_729–735 (direct FP), RSK1_683–735 (competitive FP) ({Biotin-TTDS}-RRVRKLPSTTL) | Kd (SNX27 PDZ; [1]): > 100 µM; Kd (SNTG2 PDZ; [1]): 22.1 µM; interaction partner by updated analysis (RHPN1 PDZ): new interaction partners; Kd (LAP2 PDZ; [1]): > 100 µM; interaction partner by updated analysis (MPDZ-10 PDZ): new interaction partners; dissociation constant (SYNJ2BP PDZ): no interaction was detectable
